Experimental data reported in ChEMBL document CHEMBL1131482 (J Med Chem, 1998).

Key:
Mus musculus [1] = test: Licking latency was measured before treatment (at dose=25 mg/kg) by using mouse hot plate test; format: functional
Summary of the method: (§1)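 Male Swiss-Webster mice (22-28 g), 23 ± 1 °C, 12-h light/dark cycle, food and water ad libitum. Hot plate at 52.5 ± 0.1 °C with licking latency as read-out and 45 s cutoff. Mice with pre-drug latency below 12 or over 18 s were rejected. Compounds given sc, 5-12 mice per test. Significance was assessed by Dunnett's two-tailed test, P < 0.05.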

Mus musculus [2] = test: Licking latency was measured after 45 min treatment (at dose=25 mg/kg) by using mouse hot plate test; format: functional; summary of the method: as §1
Mus musculus [3] = test: Licking latency was measured after 30 min treatment (at dose=15 mg/kg) by using mouse hot plate test; format: functional; summary of the method: as §1
Mus musculus [4] = test: Licking latency was measured after 15 min treatment (at dose=25 mg/kg) by using mouse hot plate test; format: functional; summary of the method: as §1
Mus musculus [5] = test: Licking latency was measured after 15 min treatment (at dose=15 mg/kg) by using mouse hot plate test; format: functional; summary of the method: as §1
Mus musculus [6] = test: Licking latency was measured after 45 min treatment (at dose=15 mg/kg) by using mouse hot plate test; format: functional; summary of the method: as §1
Mus musculus [7] = test: Licking latency was measured after 30 min treatment (at dose=25 mg/kg) by using mouse hot plate test; format: functional; summary of the method: as §1
Mus musculus [8] = species on record: Mus musculus; test: Analgesic efficacy is expressed as percentage of that morphine, done on mouse.; format: functional
Mus musculus [9] = test: MNTD:Maximal nontoxic dose of the compound, done on mouse; sc; format: functional
Summary of the method: (§2)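 Male Swiss-Webster mice dosed sc. The value is the highest dose causing no visible behavioural change (tremors, convulsions, hypomotility etc.), so that treated mice could not be told apart from untreated ones. Behaviour was scored by the Irwin method in groups of at least 10 animals.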

Mus musculus [10] = test: Licking latency was measured before treatment (at dose=15 mg/kg) by using mouse hot plate test; format: functional; summary of the method: as §1
Mus musculus [11] = test: MAD: minimal dose able to induce a statistically significant increase of the pain threshold, done on mouse; sc; format: functional
Summary of the method: (§3)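 Mouse hot plate test (52.5 ± 0.1 °C, 45 s cutoff) after sc dosing, in male Swiss-Webster mice. The value is the lowest dose giving a statistically significant rise in pain threshold. Dunnett's two-tailed test compared treated mice at maximum reaction time with pretest time, P < 0.05.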

Mus musculus [12] = species on record: Mus musculus; test: Analgesic efficacy is expressed as percentage of that epibatidine, done on mouse.; format: functional
Mus musculus [13] = test: Licking latency was measured before treatment (at dose=5 mg/kg) by using mouse hot plate test; format: functional
Summary of the method: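 Male Swiss-Webster mice (22-28 g), 23 ± 1 °C, 12-h light/dark cycle. Hot plate at 52.5 ± 0.1 °C. Mice with pre-drug licking latency below 12 s or over 18 s were rejected. Cutoff 45 s. Compound given sc; latency read before dosing and at 15, 30 and 45 min. 5-12 mice per test.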

TE-671 [14] = test: Cholinergic interactions was measured with FLIPR device on TE671 cells and given as Effective dose; format: functional, cell-based; conditions: Homo sapiens
Summary of the method: (§4)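 Cells were plated on poly(ethylenimine)-coated plates and used about 72 h later. Loading was Fluo-3 AM for 1 h at 37 °C, followed by washes in Hepes-salts buffer, pH 7.4. FLIPR recorded Ca2+ fluorescence over 5 min after agonist addition. Responses were normalized to 100 µM nicotine (100%) and unloaded cells (0%), and EC50 and intrinsic activity were derived from concentration-response curves.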

IMR-32 [15] = test: Cholinergic interactions was measured with FLIPR device on IMR-32 cells of human neuroblastoma clonal line, given as effective dose; format: functional, cell-based; summary of the method: as §4
Mus musculus [16] = test: Licking latency was measured after 30 min treatment (at dose=20 mg/kg) by using mouse hot plate test; format: functional; summary of the method: as §1
Mus musculus [17] = test: Licking latency was measured before treatment (at dose=20 mg/kg) by using mouse hot plate test; format: functional; summary of the method: as §1
Mus musculus [18] = test: Licking latency was measured after 45 min treatment (at dose=5 mg/kg) by using mouse hot plate test; format: functional; summary of the method: as §1
IMR-32 [19] = test: Cholinergic interactions was measured with FLIPR device on cells of IMR-32 human neuroblastoma clonal line and given as Intrinsic activity; format: functional; summary of the method: as §4
Mus musculus [20] = test: Licking latency was measured after 15 min treatment (at dose=1 mg/kg) by using mouse hot plate test; format: functional; summary of the method: as §1
Mus musculus [21] = test: Licking latency was measured before treatment (at dose=10 mg/kg) by using mouse hot plate test; format: functional; summary of the method: as §1
Mus musculus [22] = test: Licking latency was measured after 30 min treatment (at dose=1 mg/kg) by using mouse hot plate test; format: functional; summary of the method: as §1
Mus musculus [23] = test: Licking latency was measured after 30 min treatment (at dose=5 mg/kg) by using mouse hot plate test; format: functional; summary of the method: as §1
Mus musculus [24] = test: Licking latency was measured after 45 min treatment (at dose=1 mg/kg) by using mouse hot plate test; format: functional; summary of the method: as §1
Mus musculus [25] = test: Licking latency was measured after 15 min treatment (at dose=10 mg/kg) by using mouse hot plate test; format: functional; summary of the method: as §1
[26] = target: Neuronal acetylcholine receptor; alpha4/beta2 (Rattus norvegicus, UniProt P09483+P12390); test: Cholinergic interactions was measured as displaced [3H][…] from Nicotinic acetylcholine receptor alpha4-beta2 in rat brain membranes; format: cell membranes
Sequence of Neuronal acetylcholine receptor; alpha4/beta2 (P09483 whole entry): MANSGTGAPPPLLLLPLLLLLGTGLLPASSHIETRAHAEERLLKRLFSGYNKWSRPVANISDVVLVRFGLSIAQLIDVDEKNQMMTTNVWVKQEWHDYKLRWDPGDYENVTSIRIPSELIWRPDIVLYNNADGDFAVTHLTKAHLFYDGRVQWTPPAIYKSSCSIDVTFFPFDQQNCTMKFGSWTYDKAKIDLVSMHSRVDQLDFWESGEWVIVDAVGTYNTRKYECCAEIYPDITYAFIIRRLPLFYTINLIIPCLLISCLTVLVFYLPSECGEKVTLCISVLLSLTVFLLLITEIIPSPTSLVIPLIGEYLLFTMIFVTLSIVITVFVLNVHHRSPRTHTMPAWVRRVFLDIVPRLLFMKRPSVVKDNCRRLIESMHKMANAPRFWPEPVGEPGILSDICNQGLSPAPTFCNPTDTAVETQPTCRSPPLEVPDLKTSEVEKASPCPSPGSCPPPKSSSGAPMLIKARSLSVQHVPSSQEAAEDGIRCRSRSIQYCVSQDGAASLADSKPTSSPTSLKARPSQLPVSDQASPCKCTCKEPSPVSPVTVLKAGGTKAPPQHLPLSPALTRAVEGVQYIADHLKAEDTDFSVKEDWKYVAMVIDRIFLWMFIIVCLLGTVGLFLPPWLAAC
Sequence of Neuronal acetylcholine receptor; alpha4/beta2 (P12390 whole entry): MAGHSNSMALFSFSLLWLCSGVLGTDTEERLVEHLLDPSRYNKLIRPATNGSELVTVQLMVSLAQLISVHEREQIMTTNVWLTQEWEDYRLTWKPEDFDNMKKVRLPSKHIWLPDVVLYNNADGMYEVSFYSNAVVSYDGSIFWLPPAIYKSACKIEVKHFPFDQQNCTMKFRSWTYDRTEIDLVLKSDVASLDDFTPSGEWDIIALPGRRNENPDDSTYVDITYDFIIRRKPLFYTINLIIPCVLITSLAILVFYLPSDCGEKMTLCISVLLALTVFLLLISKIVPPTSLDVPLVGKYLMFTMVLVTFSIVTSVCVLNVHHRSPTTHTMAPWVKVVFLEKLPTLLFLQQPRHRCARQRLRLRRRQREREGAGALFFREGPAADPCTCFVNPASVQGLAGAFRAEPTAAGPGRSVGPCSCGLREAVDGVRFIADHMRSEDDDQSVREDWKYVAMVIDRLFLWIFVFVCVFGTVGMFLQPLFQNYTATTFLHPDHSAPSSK
Summary of the method: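 Rat cerebral cortical membranes were washed and resuspended in Tris-HCl 50 mM buffer, pH 7.4, then spun at 45000g. Samples held 150-200 µg protein and 0.7 nM [3H]-(-)-cytisine with varying modulator concentrations. Incubation was 75 min at 4 °C in triplicate. Nonspecific binding was defined with 10 µM (-)-nicotine.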

Mus musculus [27] = test: Licking latency was measured after 15 min treatment (at dose=5 mg/kg) by using mouse hot plate test; format: functional; summary of the method: as §1
Mus musculus [28] = test: Licking latency was measured after 45 min treatment (at dose=20 mg/kg) by using mouse hot plate test; format: functional; summary of the method: as §1
Mus musculus [29] = test: Licking latency was measured before treatment (at dose=1 mg/kg) by using mouse hot plate test; format: functional; summary of the method: as §1
K177 cell line [30] = test: Cholinergic interactions was measured with FLIPR device on […] cells and given as Intrinsic activity; format: functional, Homo sapiens; summary of the method: as §4
Mus musculus [31] = test: Minimal dose able to induce a statistically significant increase of the pain threshold, done on mouse; sc; format: functional; summary of the method: as §3
Mus musculus [32] = test: Licking latency was measured after 30 min treatment (at dose=10 mg/kg) by using mouse hot plate test; format: functional; summary of the method: as §1
K177 cell line [33] = test: Cholinergic interactions was measured with FLIPR device on […] cells and given as EC50.; format: functional, cell-based; conditions: Homo sapiens; summary of the method: as §4
Mus musculus [34] = test: Maximal nontoxic dose of the compound, done on mouse; sc; format: functional; summary of the method: as §2
TE-671 [35] = test: Cholinergic interactions was measured with FLIPR device on TE671 cells and given as Intrinsic activity; format: functional, Homo sapiens; summary of the method: as §4

## Clc1cccc(N2CC3CCC(C2)N3)n1
Mus musculus [1]
  Licking latency: 14.6 s
Mus musculus [2]
  Licking latency: 34.2 s
Mus musculus [3]
  Licking latency: 22.1 s
Mus musculus [4]
  Licking latency: 31.9 s
Mus musculus [5]
  Licking latency: 23.6 s
Mus musculus [6]
  Licking latency: 22 s
Mus musculus [7]
  Licking latency: 37 s
Mus musculus [8]
  Analgesic efficacy compared to morphine: 116%
Mus musculus [9]
  MNTD: 30 mg/kg
Mus musculus [10]
  Licking latency: 13.5 s
Mus musculus [11]
  MAD: 15 mg/kg
Mus musculus [12]
  Analgesic efficacy compared to epibatidine: 142%

## Clc1ccc(N2CC3CCC(C2)N3)nn1
Mus musculus [13]
  Licking latency: 13.7 s
TE-671 [14]
  EC50: > 1000 µM
IMR-32 [15]
  EC50: 12.2 µM
Mus musculus [16]
  Licking latency: 39.8 s
Mus musculus [17]
  Licking latency: 14.3 s
Mus musculus [18]
  Licking latency: 26.5 s
IMR-32 [19]
  Intrinsic activity: 122.6%
Mus musculus [20]
  Licking latency: 21.5 s
Mus musculus [21]
  Licking latency: 14.2 s
Mus musculus [22]
  Licking latency: 25.6 s
Mus musculus [23]
  Licking latency: 28.5 s
Mus musculus [24]
  Licking latency: 21.5 s
Mus musculus [25]
  Licking latency: 32.3 s
[26]
  Ki: 4.1 µM
Mus musculus [27]
  Licking latency: 27.8 s
Mus musculus [28]
  Licking latency: 33.8 s
Mus musculus [8]
  Efficacy: 136%
Mus musculus [29]
  Licking latency: 13.5 s
K177 cell line [30]
  Intrinsic activity: 164%
Mus musculus [31]
  MAD: 1 mg/kg
Mus musculus [32]
  Licking latency: 38.3 s
K177 cell line [33]
  EC50: 24 µM
Mus musculus [12]
  Efficacy: 167%
Mus musculus [34]
  MNTD: 30 mg/kg
TE-671 [35]
  Intrinsic activity: 9.6%
